26 compounds from ChEMBL document CHEMBL1275388, “Discovery and synthesis of novel luteolin derivatives as DAT agonists” (Bioorg Med Chem, 2010) can be followed below.

The term EC50 denotes the concentration that produces a half-maximal response. Low readings indicate a more potent agent, high ones a less potent agent.

The target in this test is Sodium-dependent dopamine transporter (Rattus norvegicus, UniProt P23977). Description: Agonist activity at rat DAT expressed in CHO cells. The format is functional, cell-based. The essentials: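 CHO cell lines constructed to stably express DAT were used to measure DAT agonistic activity, reported as EC50.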
Sequence of Sodium-dependent dopamine transporter (P23977 whole entry): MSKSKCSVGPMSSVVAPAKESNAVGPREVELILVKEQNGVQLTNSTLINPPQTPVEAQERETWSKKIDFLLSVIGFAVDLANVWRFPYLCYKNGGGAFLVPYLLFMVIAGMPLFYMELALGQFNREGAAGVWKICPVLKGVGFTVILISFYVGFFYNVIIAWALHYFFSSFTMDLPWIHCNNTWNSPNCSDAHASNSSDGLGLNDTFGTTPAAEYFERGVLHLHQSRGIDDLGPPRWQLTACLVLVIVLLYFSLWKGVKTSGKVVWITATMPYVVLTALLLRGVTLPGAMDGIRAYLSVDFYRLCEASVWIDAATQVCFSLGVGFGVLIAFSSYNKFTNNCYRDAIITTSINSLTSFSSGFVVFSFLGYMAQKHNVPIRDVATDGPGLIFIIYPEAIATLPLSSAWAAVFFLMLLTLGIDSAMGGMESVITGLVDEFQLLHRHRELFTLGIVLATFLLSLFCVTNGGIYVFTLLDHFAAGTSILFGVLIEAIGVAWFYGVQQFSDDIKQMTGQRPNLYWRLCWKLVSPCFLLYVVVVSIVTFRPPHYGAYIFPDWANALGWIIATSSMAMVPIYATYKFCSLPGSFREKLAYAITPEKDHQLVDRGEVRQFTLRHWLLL
For `CC(=O)Oc1cc(O)cc2oc(-c3ccc(O)c(O)c3)cc(=O)c12`, a half-maximal effect (EC50) was put at 5.37 µM.

`CCC(=O)Oc1cc(O)cc2oc(-c3ccc(O)c(O)c3)cc(=O)c12` displayed an EC50 of 31 µM.

`CCCC(=O)Oc1cc(O)cc2oc(-c3ccc(O)c(O)c3)cc(=O)c12` showed an EC50 of 1.82 µM.

For the compound `CC(C)C(=O)Oc1cc(O)cc2oc(-c3ccc(O)c(O)c3)cc(=O)c12`, the EC50 is 0.046 µM.

On to `CCCCC(=O)Oc1cc(O)cc2oc(-c3ccc(O)c(O)c3)cc(=O)c12`, for which the EC50 was found to be 0.869 µM.

As to `CC(C)CCC(=O)Oc1cc(O)cc2oc(-c3ccc(O)c(O)c3)cc(=O)c12`, the EC50 worked out at 2.71 µM.

Regarding `CCCCCCCC(=O)Oc1cc(O)cc2oc(-c3ccc(O)c(O)c3)cc(=O)c12`, the EC50 was found to be 8.56 µM.

The compound `O=C(Oc1cc(O)cc2oc(-c3ccc(O)c(O)c3)cc(=O)c12)c1ccccc1` showed an EC50 of 11.2 µM.

The compound `Cc1ccc(C(=O)Oc2cc(O)cc3oc(-c4ccc(O)c(O)c4)cc(=O)c23)cc1` displayed an EC50 of 6.92 µM.

For `COc1cc(O)cc2oc(-c3ccc(O)c(O)c3)cc(=O)c12`, the EC50 is 4.35 µM.

`CCOc1cc(O)cc2oc(-c3ccc(O)c(O)c3)cc(=O)c12` yielded an EC50 of 2.21 µM.

`CCCOc1cc(O)cc2oc(-c3ccc(O)c(O)c3)cc(=O)c12`: a half-maximal response (EC50) required 3.07 µM.

For `CC(C)Oc1cc(O)cc2oc(-c3ccc(O)c(O)c3)cc(=O)c12`, the response was half-maximal at 5.43 µM (EC50).

Turning to `CCCCOc1cc(O)cc2oc(-c3ccc(O)c(O)c3)cc(=O)c12`, it took 2.4 µM to reach a half-maximal effect (EC50).

Turning to `CC(C)COc1cc(O)cc2oc(-c3ccc(O)c(O)c3)cc(=O)c12`, the 50% effective concentration (EC50) stood at 4.8 µM.

`CC(C)CCOc1cc(O)cc2oc(-c3ccc(O)c(O)c3)cc(=O)c12` returned an EC50 of 3.43 µM.

`CCCCCCOc1cc(O)cc2oc(-c3ccc(O)c(O)c3)cc(=O)c12` registered an EC50 of 4.58 µM.

Consider `CCCCCCCCOc1cc(O)cc2oc(-c3ccc(O)c(O)c3)cc(=O)c12`, for which the 50% effective concentration (EC50) is 16.5 µM.

As to `CCCCCCCCCCOc1cc(O)cc2oc(-c3ccc(O)c(O)c3)cc(=O)c12`, the EC50 was 33 µM.

As to `O=c1cc(-c2ccc(O)c(O)c2)oc2cc(O)cc(OCCCCc3ccccc3)c12`, the midpoint of the response, the EC50, lay at 2.59 µM.

As for `CCC(=O)Oc1cc(O)c2c(=O)cc(-c3ccc(O)c(O)c3)oc2c1`, the EC50 came out at 1.7 µM.

Consider `CCCC(=O)Oc1cc(O)c2c(=O)cc(-c3ccc(O)c(O)c3)oc2c1`, for which the response was half-maximal at 1.69 µM (EC50).

Turning to `CC(C)C(=O)Oc1cc(O)c2c(=O)cc(-c3ccc(O)c(O)c3)oc2c1`, the EC50 worked out at 1.38 µM.

As for `COc1cc(OC)c2c(=O)cc(-c3ccc(O)c(O)c3)oc2c1`, the EC50 was 3.42 µM.

Compound `CCOc1cc(-c2cc(=O)c3c(O)cc(O)cc3o2)ccc1O` came in with a half-maximal effective concentration (EC50) of 12.9 µM.

With `O=c1cc(-c2ccc(O)c(O)c2)oc2cc(O)cc(O)c12` [LUTEOLIN], a half-maximal response (EC50) required 1.45 µM.
